Laboratory results from ChEMBL document CHEMBL1240439, “Synthesis and docking studies of novel benzopyran-2-ones with anticancer activity” (2010).

Key:
Assay type in all cases: functional
RPMI-8226 = assay: Cytotoxicity against human RPMI8226 cells assessed as cell growth at 10 uM after 48 hrs by sulforhodamine B assay; settings: RPMI-8226, 48 h, read-out: Activity
UACC-62 = assay: Cytotoxicity against human UACC62 cells assessed as cell growth at 10 uM after 48 hrs by sulforhodamine B assay; settings: UACC-62, 48 h, read-out: Activity
SR = assay: Cytotoxicity against human SR cells assessed as cell growth at 10 uM after 48 hrs by sulforhodamine B assay; settings: read-out: Activity
SK-MEL-2 = assay: Cytotoxicity against human SK-MEL-2 cells assessed as cell growth at 10 uM after 48 hrs by sulforhodamine B assay; settings: SK-MEL-2, 48 h, read-out: Activity
OVCAR-4 = assay: Cytotoxicity against human OVCAR4 cells assessed as cell growth at 10 uM after 48 hrs by sulforhodamine B assay; settings: OVCAR-4, 48 h, read-out: Activity
T47D = assay: Cytotoxicity against human T47D cells assessed as cell growth at 10 uM after 48 hrs by sulforhodamine B assay; settings: read-out: Activity
A549 = assay: Cytotoxicity against human A549 cells assessed as cell growth at 10 uM after 48 hrs by sulforhodamine B assay; settings: A549, 48 h, read-out: Activity
NCI-H226 = assay: Cytotoxicity against human NCI-H226 cells assessed as cell growth at 10 uM after 48 hrs by sulforhodamine B assay; settings: NCI-H226, 48 h, read-out: Activity
HCT-116 [1] = assay: Cytotoxicity against human HCT116 cells assessed as cell growth at 10 uM after 48 hrs by sulforhodamine B assay; settings: HCT-116, 48 h, read-out: Activity
SW-620 = assay: Cytotoxicity against human SW620 cells assessed as cell growth at 10 uM after 48 hrs by sulforhodamine B assay; settings: SW-620, 48 h, read-out: Activity
MDA-MB-468 = assay: Cytotoxicity against human MDA-MB-468 cells assessed as cell growth at 10 uM after 48 hrs by sulforhodamine B assay; settings: MDA-MB-468, 48 h, read-out: Activity
[2] = Cytotoxicity against human Hs 578T cells assessed as cell growth at 10 uM after 48 hrs by sulforhodamine B assay; settings: read-out: Activity
IGROV-1 = assay: Cytotoxicity against human IGROV1 cells assessed as cell growth at 10 uM after 48 hrs by sulforhodamine B assay; settings: IGROV-1, 48 h, read-out: Activity
OVCAR-5 = assay: Cytotoxicity against human OVCAR5 cells assessed as cell growth at 10 uM after 48 hrs by sulforhodamine B assay; settings: OVCAR-5, 48 h, read-out: Activity
OVCAR-8 = assay: Cytotoxicity against human OVCAR8 cells assessed as cell growth at 10 uM after 48 hrs by sulforhodamine B assay; settings: OVCAR-8, 48 h, read-out: Activity
A498 = assay: Cytotoxicity against human A498 cells assessed as cell growth at 10 uM after 48 hrs by sulforhodamine B assay; settings: A498, 48 h
SN12C = assay: Cytotoxicity against human SN12C cells assessed as cell growth at 10 uM after 48 hrs by sulforhodamine B assay; settings: read-out: Activity
UO-31 = assay: Cytotoxicity against human UO31 cells assessed as cell growth at 10 uM after 48 hrs by sulforhodamine B assay; settings: UO-31, 48 h, read-out: Activity
SK-MEL-28 = assay: Cytotoxicity against human SK-MEL-28 cells assessed as cell growth at 10 uM after 48 hrs by sulforhodamine B assay; settings: SK-MEL-28, 48 h, read-out: Activity
SK-MEL-5 = assay: Cytotoxicity against human SK-MEL-5 cells assessed as cell growth at 10 uM after 48 hrs by sulforhodamine B assay; settings: SK-MEL-5, 48 h, read-out: Activity
UACC-257 = assay: Cytotoxicity against human UACC257 cells assessed as cell growth at 10 uM after 48 hrs by sulforhodamine B assay; settings: UACC-257, 48 h, read-out: Activity
SF-539 = assay: Cytotoxicity against human SF539 cells assessed as cell growth at 10 uM after 48 hrs by sulforhodamine B assay; settings: SF-539, 48 h, read-out: Activity
SNB-75 = assay: Cytotoxicity against human SNB75 cells assessed as cell growth at 10 uM after 48 hrs by sulforhodamine B assay; settings: SNB-75, 48 h, read-out: Activity
U-251 = assay: Cytotoxicity against human U251 cells assessed as cell growth at 10 uM after 48 hrs by sulforhodamine B assay; settings: U-251, 48 h, read-out: Activity
[3] = Cytotoxicity against human leukemia cells after 48 hrs by sulforhodamine B assay; settings: Leukemia cell
Procedure, shortened: (§1)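 Cells plated at 5000–40,000/well according to doubling time, then held 24 h at 37 °C, 5% CO2, with time-zero plates TCA-fixed. DMSO stocks (400× top concentration) were diluted in medium containing 50 μg/ml gentamycin, giving five 10-fold or ½-log concentrations. After 48 h, adherent cells were fixed in 10% TCA and suspension cells in 16% TCA (final), stained with 0.4% SRB, read at 515 nm. GI50, TGI and LC50 were calculated per cell line.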

[4] = Cytotoxicity against human colon cancer cells after 48 hrs by sulforhodamine B assay; settings: Cancer cell lines; procedure, shortened: as §1
[5] = Cytotoxicity against human melanoma cells after 48 hrs by sulforhodamine B assay; settings: Melanoma cell; procedure, shortened: as §1
[6] = Cytotoxicity against human ovarian cancer cells after 48 hrs by sulforhodamine B assay; settings: Cancer cell lines; procedure, shortened: as §1
CCRF-CEM = assay: Cytotoxicity against human CCRF-CEM cells after 48 hrs by sulforhodamine B assay
Procedure, shortened: (§2)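 Cells were plated at 5000–40,000/well according to doubling time and preincubated 24 h at 37 °C, 5% CO2. Time-zero plates were TCA-fixed. DMSO stocks were diluted in medium with gentamycin to five concentrations (10-fold or ½ log series) plus control, then incubated 48 h. Adherent cells were fixed with cold TCA (suspension cells with 16% final), stained with SRB, and read at 515 nm. GI50, TGI and LC50 were calculated per line.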

HL-60(TB) = assay: Cytotoxicity against human HL-60(TB) cells after 48 hrs by sulforhodamine B assay; settings: HL-60, 48 h
Procedure, shortened: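 Cells plated at 5000–40,000/well by doubling time and held 24 h at 37 °C, 5% CO2, with TCA-fixed zero-time plates. Drug given as DMSO stock diluted in medium with 50 μg/ml gentamycin, five concentrations (10-fold or ½ log steps), for 48 h. Settled suspension cells fixed with TCA (final 16%), stained with 0.4% SRB, read at 515 nm. GI50, TGI and LC50 calculated.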

HCT-116 [7] = assay: Cytotoxicity against human HCT116 cells after 48 hrs by sulforhodamine B assay; settings: HCT-116, 48 h; procedure, shortened: as §2
[8] = read-out: LC50 (the source's name)

Q: Which results are given for `Cc1cc(=O)n(C(=O)COc2ccc3c(-c4ccccc4)cc(=O)oc3c2C)[nH]1`?
A: growth at 10 µM (RPMI-8226): -18.2%; growth at 10 µM (UACC-62): -27.3%; growth at 10 µM (SR): 18.5%; growth at 10 µM (SK-MEL-2): -12.2%; growth at 10 µM (OVCAR-4): -42.9%; growth at 10 µM (T47D): -1.54%; growth at 10 µM (A549): 0.69%; growth at 10 µM (NCI-H226): 0.36%; growth at 10 µM (HCT-116 [1]): -65.9%; growth at 10 µM (SW-620): -65.9%; growth at 10 µM (MDA-MB-468): -8.13%; growth at 10 µM [2]: -4.17%; growth at 10 µM (IGROV-1): -17.5%; growth at 10 µM (OVCAR-5): 10.2%; growth at 10 µM (OVCAR-8): -30.5%; TGI (A498): 3.76 µM; growth at 10 µM (A498; read-out: Activity): -3.79%; growth at 10 µM (SN12C): -69.3%; growth at 10 µM (UO-31): 18.6%; growth at 10 µM (SK-MEL-28): -47.2%; growth at 10 µM (SK-MEL-5): -31.5%; growth at 10 µM (UACC-257): 6.57%; growth at 10 µM (SF-539): -78.2%; growth at 10 µM (SNB-75): -35.2%; growth at 10 µM (U-251): -72.4%; GI50 [3]: 3.44 µM; TGI [3]: 50.8 µM; CC50 [3, 8]: 94 µM; GI50 [4]: 8.98 µM; TGI [4]: 32.6 µM; CC50 [4, 8]: 64.5 µM; GI50 [5]: 4.65 µM; TGI [5]: 43.2 µM; CC50 [5, 8]: 72.4 µM; GI50 [6]: 8.53 µM; TGI [6]: 28.7 µM; CC50 [6, 8]: 52 µM; GI50 (CCRF-CEM): < 0.04 µM; TGI (CCRF-CEM): 0.57 µM; TGI (HL-60(TB)): 2.62 µM; GI50 (HCT-116 [7]): 1.94 µM; TGI (HCT-116 [7]): 3.76 µM
